# Data: ChEMBL document CHEMBL1153809, “7,7-Dimethylaporphine alkaloids from the stem of Guatteriopsis friesiana” (2009)
# Legend:
# Type in all cases: functional
# Escherichia coli = assay: Antimicrobial activity against Escherichia coli ATCC 11775 after 48 hrs by TTC staining method; conditions: ATCC 11775, 48 h
# Procedure, shortened: (§1)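 Bacteria grown overnight at 36 °C on nutrient agar. Cells suspended in 0.85% NaCl to McFarland 0.5 (checked at 580 nm), then diluted to 10^4 CFU/mL. Broth microdilution in Mueller-Hinton broth, in duplicate. Samples tested at 1.0-0.016 mg/mL; chloramphenicol and nystatin references at 0.25-0.002 mg/mL. Incubated 36 °C for 48 h, then 0.5% TTC added. MIC is the lowest concentration inhibiting visible growth by TTC staining.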
# Micrococcus luteus = assay: Antimicrobial activity against Micrococcus luteus ATCC 4968 after 48 hrs by TTC staining method; conditions: ATCC 4968, 48 h; procedure, shortened: as §1
# Pseudomonas aeruginosa = assay: Antimicrobial activity against Pseudomonas aeruginosa ATCC 13388 after 48 hrs by TTC staining method; conditions: ATCC 13388, 48 h; procedure, shortened: as §1
# Prescottella equi = assay: Antimicrobial activity against Rhodococcus equi ATCC 6939 after 48 hrs by TTC staining method; conditions: Rhodococcus (subgen. Prescottella) equi, ATCC 6939, 48 h; procedure, shortened: as §1
# Salmonella enterica = assay: Antimicrobial activity against Salmonella choleraesuis ATCC 10708 after 48 hrs by TTC staining method; conditions: ATCC 10708, 48 h; procedure, shortened: as §1
# Staphylococcus aureus = assay: Antimicrobial activity against Staphylococcus aureus ATCC 6538 after 48 hrs by TTC staining method; conditions: ATCC 6538, 48 h; procedure, shortened: as §1
# [1] = tested on: Staphylococcus epidermidis; assay: Antimicrobial activity against Staphylococcus epidermidis ATCC 12228 after 48 hrs by TTC staining method; conditions: ATCC 12228, 48 h; procedure, shortened: as §1
# Bacillus subtilis = assay: Antimicrobial activity against Bacillus subtilis ATCC 5061 after 48 hrs by TTC staining method; conditions: ATCC 5061, 48 h; procedure, shortened: as §1
# Enterococcus faecium = assay: Antimicrobial activity against Enterococcus faecium CCT 5079 after 48 hrs by TTC staining method; conditions: CCT 5079, 48 h; procedure, shortened: as §1
# Enterococcus hirae = assay: Antimicrobial activity against Enterococcus hirae ATCC 10541 after 48 hrs by TTC staining method; conditions: ATCC 10541, 48 h; procedure, shortened: as §1
# Candida albicans = assay: Antimicrobial activity against Candida albicans ATCC 10231 after 48 hrs by TTC staining method
# Procedure, shortened: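 Yeast grown on Sabouraud dextrose agar. Cells suspended in 0.85% NaCl to McFarland 0.5 (checked at 580 nm), then diluted to 10^4 CFU/mL. Mueller-Hinton broth microdilution, in duplicate. Samples tested at 1.0-0.016 mg/mL; chloramphenicol and nystatin references at 0.25-0.002 mg/mL. Incubated 48 h at 36 °C, then 0.5% TTC added. MIC is the lowest concentration preventing visible growth by TTC stain.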
Compound,MIC (Escherichia coli),MIC (Micrococcus luteus),MIC (Pseudomonas aeruginosa),MIC (Prescottella equi),MIC (Salmonella enterica),MIC (Staphylococcus aureus),MIC [1],MIC (Bacillus subtilis),MIC (Enterococcus faecium),MIC (Enterococcus hirae),"MIC (Candida albicans; ATCC 10231, 48 h)",MIC (Candida albicans)
O=C(N[C@H](CO)[C@H](O)c1ccc([N+](=O)[O-])cc1)C(Cl)Cl [CHLORAMPHENICOL],40 µg/mL,50 µg/mL,850 µg/mL,40 µg/mL,60 µg/mL,20 µg/mL,40 µg/mL,20 µg/mL,70 µg/mL,120 µg/mL,,
O=C1c2ccccc2-c2c3c(cc4ccnc1c24)OCO3 [LIRIODENINE],> 1000 µg/mL,150 µg/mL,> 1000 µg/mL,10 µg/mL,> 1000 µg/mL,> 1000 µg/mL,,500 µg/mL,150 µg/mL,600 µg/mL,> 1000 µg/mL,
NYSTATIN,,,,,,,,,,,,50 µg/mL
